Measured values reported in ChEMBL document CHEMBL1165977, “Novel analogues of Istaroxime, a potent inhibitor of Na(+),K(+)-ATPase: Synthesis, structure-activity relationship and 3D-quantitative structure-activity relationship of derivatives at position 6 on the androstane scaffold” (Bioorg Med Chem, 2010).

Assays:
[1] = Inhibition of dog kidney Na+K+-ATPase assessed as hydrolysis of [32P]ATP; set-up: species or system Canis lupus familiaris
How it was run: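 Dog kidney Na+,K+-ATPase, isolated and purified by the Jørgensen method. Enzyme activity was read as % hydrolysis of 32P-ATP with versus without test compound. IC50 was obtained by nonlinear least-squares curve fitting, as the mean of two or three experiments.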

Cavia porcellus [2] = experiment: Toxicity in guinea pig assessed as death at 0.16 ml/min, iv up to 90 mins; format: organism-based; conditions: in vivo, 1.5 h
How it was run: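 Anesthetized guinea pigs with a jugular vein cannula and an intubated trachea for spontaneous respiration. After stabilization, drug was infused iv at 0.16 mL/min until death or for up to 90 min. Vehicle was DMSO diluted in physiological solution to 1% DMSO final. Read-out was +dP/dt_max. ED80 (dose raising +dP/dt_max by 80%) came from the dose–response, and the doses giving maximum inotropy and death were recorded, giving the lethal dose/ED80 ratio.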

Cavia porcellus [3] = species on record: Cavia porcellus; experiment: Positive inotropic activity in electrically driven guinea pig atria assessed as maximal concentration required to increase in […]; format: functional
Cavia porcellus [4] = experiment: Positive inotropic activity in guinea pig atria assessed as increase in […] at 0.16 ml/min, iv; format: functional
Cavia porcellus [5] = experiment: Positive inotropic activity in iv dosed guinea pig atria assessed as concentration required to increase in […]; format: functional

SMILES | IC50 [1] [µM] | other results
C[C@]12CC/C(=N\OCCN)C[C@@H]1[C@H](O[N+](=O)[O-])C[C@@H]1[C@@H]2CC[C@]2(C)C(=O)CC[C@@H]12 | 2.9 | 
CNCCCO/N=C1\CC[C@@]2(C)[C@H](C1)[C@@H](COC)C[C@@H]1[C@@H]2CC[C@]2(C)C(=O)CC[C@@H]12 | 2 | 
C=CCO/N=C1\C[C@@H]2[C@H](CC[C@]3(C)C(=O)CC[C@@H]23)[C@@]2(C)CC/C(=N\OCCN)C[C@H]12 | 43 | 
COC(=O)/C=C1\C[C@@H]2[C@H](CC[C@]3(C)C(=O)CC[C@@H]23)[C@@]2(C)CC/C(=N\OCCN)C[C@H]12 | 64 | 
COC[C@@H]1C[C@@H]2[C@H](CC[C@]3(C)C(=O)CC[C@@H]23)[C@@]2(C)CC/C(=N\OCCN)C[C@H]12 | 3 | 
COC[C@H]1C[C@@H]2[C@H](CC[C@]3(C)C(=O)CC[C@@H]23)[C@@]2(C)CC/C(=N\OCCN)C[C@H]12 | 0.5 | 
C[C@]12CC/C(=N\OCCN)C[C@@H]1[C@@]1(CO1)C[C@@H]1[C@@H]2CC[C@]2(C)C(=O)CC[C@@H]12 | 0.91 | 
C[C@]12CC/C(=N\O[C@@H]3CCNC3)C[C@@H]1/C(=N/O)C[C@@H]1[C@@H]2CC[C@]2(C)C(=O)CC[C@@H]12.Cl | 0.016 | Activity (Cavia porcellus [2]): Non-toxic; Activity (Cavia porcellus [3]): 4.3 µM/g; Emax (Cavia porcellus [4]): 144%; ED80 (Cavia porcellus [5]): 1.5 µM/g
CO/N=C1\C[C@@H]2[C@H](CC[C@]3(C)C(=O)CC[C@@H]23)[C@@]2(C)CC/C(=N\O[C@@H]3CCNC3)C[C@H]12 | 0.018 | 
C[C@]12CC/C(=N\O[C@@H]3CCNC3)C[C@@H]1[C@@H](CCO)C[C@@H]1[C@@H]2CC[C@]2(C)C(=O)CC[C@@H]12.Cl | 0.058 | Activity (Cavia porcellus [2]): Non-toxic; Activity (Cavia porcellus [3]): 5.1 µM/g; Emax (Cavia porcellus [4]): 183%; ED80 (Cavia porcellus [5]): 1.9 µM/g
C[C@]12CC/C(=N\OCCN)C[C@@H]1[C@]1(CO1)C[C@@H]1[C@@H]2CC[C@]2(C)C(=O)CC[C@@H]12 | 0.87 | 
C[C@]12CC/C(=N\O[C@@H]3CCNC3)C[C@@H]1[C@@H](CO)C[C@@H]1[C@@H]2CC[C@]2(C)C(=O)CC[C@@H]12 | 0.026 | 
CNCCCO/N=C1\CC[C@@]2(C)[C@H](C1)C1(CC1)C[C@@H]1[C@@H]2CC[C@]2(C)C(=O)CC[C@@H]12 | 1.3 | 
CNCCCO/N=C1\CC[C@@]2(C)[C@H](C1)C(=O)C[C@@H]1[C@@H]2CC[C@]2(C)C(=O)CC[C@@H]12 | 0.25 | 
C=C1C[C@@H]2[C@H](CC[C@]3(C)C(=O)CC[C@@H]23)[C@@]2(C)CC/C(=N\OCCCNC)C[C@H]12 | 0.57 | 
C[C@]12CC/C(=N\OCCN)C[C@@H]1[C@@H](C#N)C[C@@H]1[C@@H]2CC[C@]2(C)C(=O)CC[C@@H]12 | 1.1 | 
COC(=O)[C@H]1C[C@@H]2[C@H](CC[C@]3(C)C(=O)CC[C@@H]23)[C@@]2(C)CC/C(=N\OCCN)C[C@H]12 | 0.41 | 
C[C@]12CC/C(=N\OCCN)C[C@@H]1[C@@H](C(N)=O)C[C@@H]1[C@@H]2CC[C@]2(C)C(=O)CC[C@@H]12 | 0.63 | 
C#C[C@H]1C[C@@H]2[C@H](CC[C@]3(C)C(=O)CC[C@@H]23)[C@@]2(C)CC/C(=N\OCCCNC)C[C@H]12 | 1.2 | 
CNCCCO/N=C1\CC[C@@]2(C)[C@H](C1)[C@@H](C(N)=O)C[C@@H]1[C@@H]2CC[C@]2(C)C(=O)CC[C@@H]12 | 1.9 | 
CNCCCO/N=C1\CC[C@@]2(C)[C@H](C1)[C@@H](C(=O)OC)C[C@@H]1[C@@H]2CC[C@]2(C)C(=O)CC[C@@H]12 | 4 | 
CO[C@@H]1C[C@@H]2[C@H](CC[C@]3(C)C(=O)CC[C@@H]23)[C@@]2(C)CC/C(=N\OCCN)C[C@H]12 | 1.5 | 
C[C@]12CC/C(=N\OCCN)C[C@@H]1[C@@H](O)C[C@@H]1[C@@H]2CC[C@]2(C)C(=O)CC[C@@H]12 | 0.52 | 
C[C@]12CC/C(=N\OCCN)C[C@@H]1[C@H](O)C[C@@H]1[C@@H]2CC[C@]2(C)C(=O)CC[C@@H]12 | 2.1 | 
C=C1C[C@@H]2[C@H](CC[C@]3(C)C(=O)CC[C@@H]23)[C@@]2(C)CC/C(=N\OCCN)C[C@H]12 | 0.042 | 
